H9c2 TAG inh: inhibitors of triacylglycerol accumulation, primary screen, cell-based, uHTS, fluorescence, H9c2; inhibition, % at 12.5 µM; AID 651582, 2012; hit rate 0.66% among 230,000; H9c2 cells, Nile Red lipid (TAG) fluorescence; cells loaded with 200 µM oleic acid;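 active = pattern-corrected inhibition of lipid staining of at least 50% with the nuclear-stain viability signal not falling by more than 50%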
A1 inh: caspase 3/7 activation in MEF A1-2A-BIM cells, primary screen, A1 inhibitor project, cell-based, luminescence, HTS; Caspase-Glo 3/7 luminescence, 3 h; percent of clofoctol response, vehicle zero; caspase activation, % (test concentration not listed); hit rate 0.066% among 330,000; AID 2462, 2010;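 active = over half of replicate activation scores above 10%, or exactly half above 10 with the replicate mean above 10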
SR-BI HDL uptake: inhibitors of SR-BI mediated HDL lipid uptake, primary screen, ldlA[mSR-BI] cells, fluorescence, single point; inhibition, % at 12.5 µM; hit rate 0.96% among 320,000; ldlA[mSR-BI] CHO cells, DiI-HDL uptake fluorescence, 3 h; Scavenger receptor class B member 1 (Mus musculus), Q61009;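 active = mean replicate inhibition of at least 70% and a set share of replicates each scoring 70 or more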
Target sequence (Q61009 whole entry, looked up): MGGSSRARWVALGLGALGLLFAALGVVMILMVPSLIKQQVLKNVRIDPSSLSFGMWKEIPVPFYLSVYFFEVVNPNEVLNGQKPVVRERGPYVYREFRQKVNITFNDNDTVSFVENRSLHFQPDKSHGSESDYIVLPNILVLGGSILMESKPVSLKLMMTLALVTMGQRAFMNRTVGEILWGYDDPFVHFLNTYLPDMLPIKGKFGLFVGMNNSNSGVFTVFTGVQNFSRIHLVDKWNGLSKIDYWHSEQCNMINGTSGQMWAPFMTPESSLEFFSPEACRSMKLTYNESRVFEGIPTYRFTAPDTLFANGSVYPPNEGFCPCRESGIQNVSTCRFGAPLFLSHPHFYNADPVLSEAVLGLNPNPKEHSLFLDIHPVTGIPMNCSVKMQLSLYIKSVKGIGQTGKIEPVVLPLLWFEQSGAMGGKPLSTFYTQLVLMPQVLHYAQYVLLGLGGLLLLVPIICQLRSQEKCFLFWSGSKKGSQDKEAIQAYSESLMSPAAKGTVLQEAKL
SR-BI uptake up: activators of SR-BI mediated DiI-HDL uptake, primary screen, ldlA[mSR-BI] CHO cells, DiI fluorescence | 3 h; 100 = double the neutral-control signal | hit rate 0.096% among 320,000 | activation, % at 12.5 µM;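 active = mean replicate activation of at least 60% and every replicate at or above 60%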
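Assay system: CHO ldlA[mSR-BI] cells, LDL receptor-null, SR-BI overexpressing; medium: Ham's F12 with 0.5% BSA, HEPES 25 mM, pH 7.4; also added: DiI-HDL 10 µg/mL; timing: 3 h uptake period with compound, 37 °C; signal: DiI fluorescence, bottom read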
Vif imaging: HIV Vif self-association inhibitors, primary screen, imaging, HEK293T, single point | hit rate 0.35% among 340,000 | HEK293T cells, Vif self-association by quenched fluorescence, 24 h | inhibition, % at 7.49 µM; in the data active = inhibition above about 50%, passing the limit was not always enough
Of the large screens only hits and unclear results are named; the others gave an inactive call. Hits are enriched below; roughly 1.6% of the tested compounds scored in any of these assays.

COc1ccc(CC(=O)NNC(=O)c2ccccc2)cc1OC	none
O=C1c2cccc3cccc(c23)C(=O)N1CCN1CCN(C(=S)Nc2ccccc2)CC1	SR-BI HDL uptake 72 (no result: H9c2 TAG inh)
CCOC(=O)c1cc(=O)c2ccc(OCC(=O)Nc3ccc(F)cc3)cc2o1	none
CC(=O)Nc1ccc(NC(=O)C(=O)NCC(c2ccco2)N2CCc3ccccc32)cc1 (configuration not stated)	A1 inh 32.2
Cc1ccc(C2=NS(=O)(=O)N(C)C(C(=O)NC3CCCCC3)=C2)cc1	none (no result: Vif imaging)
CSc1cccc(NC(=S)N(CCCN2CCCC2)Cc2cccn2Cc2ccc(Cl)cc2)c1	H9c2 TAG inh 57 (no result: SR-BI HDL uptake, SR-BI uptake up)
O=C(c1ccccc1)c1ccc2nc(-c3ccc(NC(=O)c4ccccc4F)cc3)[nH]c2c1	H9c2 TAG inh 57.7
Cc1ccc(C)c(NC(=O)CCc2c(C)nn(-c3ccc(N4CCCCC4)nn3)c2C)c1	SR-BI HDL uptake 83.0 (no result: H9c2 TAG inh)
O=C(NCc1cccs1)c1ccc(-c2ccc(F)c(F)c2)c2ccoc12	none (no result: A1 inh, SR-BI HDL uptake, SR-BI uptake up)
COc1ccc(CCNC(=O)[C@@H](NC(N)=O)C(C)C)cc1	Vif imaging 51
COc1cccc(CN(C)C(=O)c2cc(-c3cccs3)nc3ccccc23)c1	none
COc1ccc(C)cc1NC(=O)c1cccc(-c2ccc(OC(C)=O)cc2)c1	SR-BI HDL uptake 76.9 (no result: H9c2 TAG inh)
CC(C)(C)OC(=O)NCCCC[C@H](NC(=O)c1[nH]cnc1C(=O)N[C@@H](Cc1ccccc1)C(=O)OC(C)(C)C)C(=O)OC(C)(C)C	SR-BI uptake up 64
N#CC1=C(N)Oc2cc(N)ccc2C1c1cccnc1 (configuration not stated)	none (no result: H9c2 TAG inh)
CCOc1ccc2c(C)c(C(=O)O)oc2c1OCC	Vif imaging 55
N#C/C(=C\c1ccc(N2CCCCC2)o1)C(=O)Nc1cccc(Br)c1	SR-BI HDL uptake 98.7 (no result: H9c2 TAG inh)
COc1ccc(CCNC(=O)c2cc([N+](=O)[O-])cc([N+](=O)[O-])c2)cc1OC	SR-BI HDL uptake 73 (no result: H9c2 TAG inh)
Cc1cc(C)cc(OCC(=O)N2CCN(c3ncccn3)CC2)c1	none
Cc1cccc(OCC(=O)NC(Cc2c[nH]c3ccccc23)C(=O)O)c1C (configuration not stated)	none
COc1ccc(CC2NCCC3=CC(=O)CCC32)cc1O (configuration not stated)	Vif imaging 146
O=C(Cc1ccccc1)Nc1ccc(NC(=O)c2ccccc2)c(Cl)c1	none
Cc1cccc2[nH]c(SCC(=O)N3CCOCC3)nc12	none
Cn1c(=O)c2c(n(C)c1=O)n(C)c(=O)n2C	none (no result: H9c2 TAG inh, A1 inh, SR-BI HDL uptake, SR-BI uptake up)
CCN1CC=C2C(C#N)=C(N)C(C#N)(C#N)[C@H](c3cccc(OC)c3OC)[C@H]2C1	none (no result: H9c2 TAG inh)
CN(C)CC/C=C1\c2ccccc2Sc2cc(F)c(Cl)cc21	H9c2 TAG inh 62.2
O=C(Nc1nc2ccc(F)cc2s1)C1CCN(S(=O)(=O)c2cc([N+](=O)[O-])ccc2Cl)CC1	SR-BI HDL uptake 76.6 (no result: H9c2 TAG inh)
CCOC(=O)c1ccc(NC(=O)Cn2nc(C)c3ccccc3c2=O)cc1	none
C=CCN(c1ccccc1)S(=O)(=O)c1cccc(C(=O)NNC(=O)c2ccccc2O)c1	SR-BI HDL uptake 87
Cc1cnc(NC(=O)c2nn(C)cc2[N+](=O)[O-])s1	none (no result: A1 inh)
COc1ccc(CC(=O)O)cc1O	none
CC(=O)NC(=S)Nc1ccccc1F	Vif imaging 58.4 (no result: SR-BI HDL uptake, SR-BI uptake up)
COc1ccc(C(=O)NN/C(C)=C/C(=O)c2ccccc2)cc1	none (no result: H9c2 TAG inh)
CCn1cc(CN2CCN(CCc3ccccc3)C(CCO)C2)c(C)n1 (configuration not stated)	none (no result: H9c2 TAG inh)
CCOC(=O)C1=C(CN2CCN(c3ccc(F)cc3)CC2)NC(=O)NC1c1cccs1 (configuration not stated)	SR-BI HDL uptake 78.3
COc1ccccc1CCCNC(=O)C1CCC(=O)N(Cc2ccccc2F)C1 (configuration not stated)	A1 inh 8.6 (no result: H9c2 TAG inh)
Cc1ccc(C(C)(C)C)cc1S(=O)(=O)Nc1nc2ccccc2nc1Cl	none (no result: H9c2 TAG inh)
Cc1cccc(C)c1NCc1n[nH]c(=S)n1-c1ccccc1	none
COc1ccc2cc(C(=O)N/N=C/c3sc4ccccc4c3O)ccc2c1	SR-BI HDL uptake 96 (no result: H9c2 TAG inh)
O=[N+]([O-])c1ccc(N/N=C/c2ccc(OCc3cccc4ccccc34)cc2)nc1	Vif imaging 149
CCN(CC(=O)Nc1c(F)cccc1F)C(=O)CN(C)S(=O)(=O)c1ccc(F)cc1	none
CCOc1nc(N2CCCCC2)nc(-n2cc(-c3ccccc3)nn2)n1	Vif imaging 55
CCN(C(=O)c1cn(C)c(=O)c2cc(OC)c(OC)cc12)c1cc(OC)ccc1OC	SR-BI uptake up 67
CCOc1ccc(NC(C)c2cc(Cl)ccc2O)cc1 (configuration not stated)	none
CCOC(=O)c1c(CSC(=N)N)n(-c2ccc(C)cc2)c2cc(Br)c(OC(C)=O)cc12	H9c2 TAG inh 74.4
COC(=O)Cn1c2ccccc2c2nc3ccccc3nc21	SR-BI HDL uptake 98.3
Cc1cc2c(N=O)c(NO)ccc2[nH]1	Vif imaging 54.5 (no result: H9c2 TAG inh)
COc1cc(NC(=O)[C@@H](NC(=O)N2CCn3c2nc2ccccc23)C(C)C)cc(OC)c1	none (no result: H9c2 TAG inh)
COc1ccc([N+](=O)[O-])cc1NC(=O)Cc1ccc(Cl)cc1	none (no result: H9c2 TAG inh)
CCCOc1cccc(C2C(C(=O)c3cccs3)=C(O)C(=O)N2CCN2CCOCC2)c1 (configuration not stated)	none (no result: H9c2 TAG inh)
Cc1cccc2c(N=NC(=O)c3ccc(NS(=O)(=O)c4cccs4)cc3)c(O)[nH]c12	none
COc1ccc(CC(=O)Nc2ccc(-c3noc(-c4cc(OC)c(OC)c(OC)c4)n3)cc2)cc1	Vif imaging active
CCOC(=O)C1CCCN(Cc2nc(CC3CC3)no2)C1 (configuration not stated)	none (no result: SR-BI HDL uptake, SR-BI uptake up)
CC1CCN(CC(O)COC2CC(C)CCC2C(C)C)CC1 (configuration not stated)	none
O=C(Nc1ccccc1C(=O)Nc1ccccc1C(=O)O)c1ccccc1	none (no result: H9c2 TAG inh)
Cc1cc(C)c2sc(NNC(=O)c3ccc(S(=O)(=O)N4CCc5ccccc5C4)cc3)nc2c1	SR-BI HDL uptake 146
Cc1cc(S(=O)(=O)N2CCOCC2)ccc1OCC(=O)NCCN1CCOCC1	Vif imaging 71 (no result: H9c2 TAG inh)

Screening data deposited in PubChem by several laboratories.
